Reference: ChEMBL document CHEMBL4145471, “New 1,5 and 2,5-disubstituted tetrazoles-dependent activity towards surface barrier of Candida albicans” (Eur J Med Chem, 2018)

Assays:
Format in all cases: functional
[1] = system: Candida albicans; experiment: Antifungal activity against Candida albicans ATCC 90028 at 16 ug/ml after 48 hrs relative to control
Procedure, shortened: (§1)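 Planktonic broth microdilution per M27-A3 in MOPS-buffered RPMI 1640 (pH 7.0), final inoculum 1.8×10^3 cells/mL, compounds 0.0313–16 µg/mL from 1600 µg/mL stocks in ethanol or DMSO. Incubated at 35°C without agitation; OD405 read at 18 and 48 h. % inhibition was derived from test, sterility (no inoculum) and solvent growth-control wells. Amphotericin B at 0.5 µg/mL served as the 100% control.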

[2] = system: Candida albicans; experiment: Antifungal activity against Candida albicans ATCC 90028 at 0.25 ug/ml after 18 hrs relative to control
Procedure, shortened: (§2)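 Fluconazole (water stock, diluted in RPMI 1640) tested by CLSI M27-A3 broth microdilution against C. albicans ATCC 90028. Inoculum 1.8×10^3 cells/mL in RPMI 1640 buffered with MOPS, pH 7.0. Incubation at 35°C without agitation, read at 18 and 48 h. Growth by OD405 and visually; inhibition % calculated against solvent growth-control wells after subtracting sterility-control wells.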

[3] = system: Candida albicans; experiment: Antifungal activity against Candida albicans ATCC 90028 at 2 ug/ml after 18 hrs relative to control; procedure, shortened: as §1
[4] = system: Candida albicans; experiment: Antifungal activity against Candida albicans ATCC 90028 at 2 ug/ml after 48 hrs relative to control; procedure, shortened: as §1
[5] = system: Candida albicans; experiment: Antifungal activity against Candida albicans ATCC 90028 at 1 ug/ml after 48 hrs relative to control; procedure, shortened: as §1
[6] = system: Candida albicans; experiment: Antifungal activity against Candida albicans ATCC 90028 at 16 ug/ml after 18 hrs relative to control; procedure, shortened: as §1
[7] = system: Candida albicans; experiment: Antifungal activity against Candida albicans ATCC 90028 at 0.25 ug/ml after 48 hrs relative to control; procedure, shortened: as §2
[8] = system: Candida albicans; experiment: Antifungal activity against Candida albicans ATCC 90028 at 4 ug/ml after 48 hrs relative to control; procedure, shortened: as §1
[9] = system: Candida albicans; experiment: Antifungal activity against Candida albicans ATCC 90028 at 8 ug/ml after 48 hrs relative to control; procedure, shortened: as §1
[10] = system: Candida albicans; experiment: Antifungal activity against Candida albicans ATCC 90028 at 4 ug/ml after 18 hrs relative to control; procedure, shortened: as §1
[11] = system: Candida albicans; experiment: Antifungal activity against Candida albicans ATCC 90028 at 0.0625 ug/ml after 48 hrs relative to control; procedure, shortened: as §1
[12] = system: Candida albicans; experiment: Antifungal activity against Candida albicans ATCC 90028 at 0.125 ug/ml after 18 hrs relative to control; procedure, shortened: as §1
[13] = system: Candida albicans; experiment: Antifungal activity against Candida albicans ATCC 90028 at 0.125 ug/ml after 48 hrs relative to control; procedure, shortened: as §1
[14] = system: Candida albicans; experiment: Fungicidal activity against Candida albicans ATCC 90028 at 16 ug/ml after 48 hrs by M27-A3 microdilution method
Procedure, shortened: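 After 48 h at 35°C in M27-A3 microdilution plates (compound at 16 µg/mL), 50 µL aliquots from treated and solvent-control wells were diluted 10^4 in PBS and plated on drug-free Sabouraud dextrose agar, then incubated 48 h at 35°C. Reduction R = lg CFU/mL control − lg CFU/mL treated; R ≥ 3 defined as fungicidal.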

[15] = system: Candida albicans; experiment: Antifungal activity against Candida albicans ATCC 90028 at 0.5 ug/ml after 48 hrs relative to control; procedure, shortened: as §1
[16] = system: Candida albicans; experiment: Antifungal activity against Candida albicans ATCC 90028 at 0.0313 ug/ml after 18 hrs relative to control
[17] = system: Candida albicans; experiment: Antifungal activity against Candida albicans ATCC 90028 at 1 ug/ml after 18 hrs relative to control; procedure, shortened: as §1
[18] = system: Candida albicans; experiment: Antifungal activity against Candida albicans ATCC 90028 at 0.0313 ug/ml after 48 hrs relative to control
[19] = system: Candida albicans; experiment: Antifungal activity against Candida albicans ATCC 90028 at 8 ug/ml after 18 hrs relative to control; procedure, shortened: as §1
[20] = system: Candida albicans; experiment: Antifungal activity against Candida albicans ATCC 90028 at 0.0625 ug/ml after 18 hrs relative to control
[21] = system: Candida albicans; experiment: Antifungal activity against Candida albicans ATCC 90028 at 0.5 ug/ml after 18 hrs relative to control; procedure, shortened: as §1

Row | SMILES | Activity [1] [%] | Activity [2] [%] | Activity [3] [%] | Activity [4] [%] | Activity [5] [%] | Activity [6] [%] | Activity [7] [%] | Activity [8] [%] | Activity [9] [%] | Activity [10] [%] | Activity [11] [%] | Activity [12] [%] | Activity [13] [%] | Activity [14] [log10CFU/ml] | Activity [15] [%] | Activity [16] [%] | Activity [17] [%] | Activity [18] [%] | Activity [19] [%] | Activity [20] [%] | also measured
1 | CCOC(=O)CCn1nnnc1-c1ccc(C)cc1 | 98.82 | 95.87 | 89.93 | 97.05 | 99.04 | 98.97 | 98.72 | 99.01 | 98.86 | 99.94 | 99.11 | 99.61 | 98.94 | -0.54 | 99.08 | 99.74 | 98.46 | 99.34 | 98.51 | 99.59 | Activity [21]: 98.88%
2 | ClCCCn1nnc(-c2ccc(Cl)cc2)n1 | 98.74 | 99.99 | 99.22 | 99.24 | 99.1 | 100 | 99.04 | 98.93 | 98.75 | 99.02 | 98.83 | 99.94 | 98.9 | 0.26 | 98.74 | 96.23 | 91.33 | 99 | 98.47 | 99.94 | Activity [21]: 96.41%
3 | CCOC(=O)CCn1nnnc1-c1ccccc1 | 98.96 | 95.76 | 90.79 | 97.06 | 98.87 | 99.13 | 98.01 | 98.91 | 99.02 | 98.44 | 99.26 | 99.99 | 99.01 | 0.16 | 98.96 | 99.69 | 95.93 | 99.23 | 99.4 | 99.37 | Activity [21]: 98.87%
4 | CCOC(=O)CCn1nnc(-c2ccccc2Cl)n1 | 98.83 | 99.86 | 99.98 | 99.41 | 98.86 | 100 | 99.09 | 99.05 | 98.84 | 100 | 98.78 | 99.97 | 98.82 | 0.19 | 98.84 | 97.51 | 99.38 | 99.27 | 99.23 | 99.86 | Activity [21]: 96.86%
5 | CCOC(=O)CCn1nnnc1-c1ccccc1Cl | 99.28 | 99.78 | 92.75 | 99.07 | 99.17 | 99.55 | 99.02 | 99.25 | 99.17 | 99.9 | 99.19 | 99.93 | 99.24 | -0.01 | 99.06 | 99.33 | 87.68 | 99.2 | 99.99 | 99.98 | Activity [21]: 97.11%
6 | Clc1ccccc1-c1nnn(CCCN2CCOCC2)n1 | 99.2 | 90.79 | 92.76 | 97.16 | 99.02 | 99.64 | 98.01 | 98.91 | 98.97 | 98.62 | 99 | 98.25 | 98.94 | -0.08 | 98.83 | 100 | 98.01 | 99.12 | 98.97 | 98.7 | Activity [21]: 98.11%
7 | Cc1ccc(-c2nnn(CCCCl)n2)cc1 | 98.26 | 99.45 | 98.39 | 98.87 | 98.65 | 98.46 | 98.79 | 98.84 | 99.08 | 99.63 | 99.12 | 98.66 | 98.92 | 0.65 | 98.95 | 98.95 | 99.6 | 98.94 | 99.06 | 99.06 | Activity [21]: 97.59%
8 | c1ccc(-c2nnn(CCCN3CCOCC3)n2)cc1 | 99.31 | 99.96 | 85.92 | 98.84 | 98.87 | 97.02 | 99.13 | 99.15 | 98.82 | 99.64 | 99.55 | 99.81 | 97.95 | -0.34 | 99.59 | 94.63 | 80.42 | 98.98 | 99.94 | 99.93 | Activity [21]: 99.52%
9 | Clc1ccc(-c2nnn(CCCN3CCOCC3)n2)cc1 | 99.35 | 99.91 | 98.31 | 99.61 | 99.36 | 100 | 99.24 | 98.97 | 98.81 | 98.1 | 99.28 | 99.95 | 98.92 | 0.34 | 99.32 | 97.92 | 98.79 | 99.12 | 96.3 | 100 | Activity [21]: 92.34%
10 | ClCCCn1nnc(-c2ccccc2Cl)n1 | 98.34 | 99.95 | 95 | 98.6 | 98.69 | 94.16 | 98.96 | 98.5 | 99.05 | 99.32 | 99.03 | 99.62 | 99.13 | 0.51 | 98.89 | 99.97 | 98.99 | 99.17 | 98.9 | 98.61 | Activity [21]: 98.9%
